ChEMBL document CHEMBL1156731, “Antifungal activity of synthetic di(hetero)arylamines based on the benzo[b]thiophene moiety” (2008)
In brackets after ≈: the same amount, converted by molar mass. Activity calls are given as the source filed them. The rule behind the calls is not given here.

Tests used:
Candida albicans [1] = assay: Inhibition of germ tube formation in Candida albicans M1 after 3 hrs by hemocytometer; format: functional, organism-based
Outline: (§1)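 Overnight SDA cultures (37 °C) were suspended in NYP medium (N-acetylglucosamine 10^-3 mol/L, YNB 3.35 g/L, proline 10^-3 mol/L, NaCl 4.5 g/L, pH 6.7) at (1.0 ± 0.2) × 10^6 CFU/mL. Compound added at 1/2, 1/4 and 1/8 MIC (1% DMSO final), 3 h at 37 °C. 100 cells counted by hemocytometer; germ tube at least blastospore diameter, pseudohyphae excluded. Mean ± SD, three experiments.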

Microsporum canis = assay: Antifungal activity against Microsporum canis FF1 after 5 days by broth macrodilution method; format: functional; details: 120 h
Outline: (§2)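 Dermatophytes grown 5 days on SDA at 30 °C, subcultured. Conidial suspensions in saline were adjusted in MOPS-buffered RPMI 1640 (pH 7.0) to 1-2 × 10^4 CFU/mL. Macrodilution adapted from CLSI M38-A with 200-0.8 µg/mL twofold dilutions (DMSO ≤2%), incubated at 30 °C for 5 days. MIC at 80% turbidity reduction vs control; MFC by SDA subculture at 30 °C. Triplicate experiments in duplicate.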

Aspergillus fumigatus [2] = assay: Antifungal activity against Aspergillus fumigatus ATCC 46645 after 3 days by broth macrodilution method; format: functional; details: ATCC 46645, 72 h
Outline: (§3)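 Aspergillus inoculum from 3-day SDA subcultures at 30 °C; conidial suspension in 0.85% saline, diluted in RPMI 1640 (L-glutamine, no bicarbonate, 0.165 M MOPS, pH 7.0) to 1-2 × 10^4 CFU/mL. Twofold dilutions 200-0.8 µg/mL from DMSO stock (final DMSO ≤2%); macrodilution per CLSI M38-A, 30 °C, 3 days. MIC = lowest concentration giving 80% turbidity reduction vs drug-free control; MFC by subculture on SDA. Three independent experiments in duplicate.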

Candida albicans [3] = assay: Antifungal activity against Candida albicans ATCC 10231 assessed as red fluorescence stained with FUN1 by flow cytometry; format: functional
Outline: (§4)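 Overnight SDA cells suspended in RPMI 1640 at (2.0 ± 0.2) × 10^6 CFU/mL. Twofold dilutions 256 to one µg/mL applied at 35 °C, humid, no agitation, 2, 4 and 24 h. Washed; FUN-1 0.5 µM in PBS/2% glucose (20 min, 35 °C, FL2) or PI 1 µg/mL with 0.125% deoxycholate (~10 min, room temperature, FL3). ≥7500 events; marker included ≤5% of drug-free control cells.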

Candida albicans [4] = assay: Inhibition of germ tube formation in Candida albicans ATCC 10231 after 3 hrs by hemocytometer; format: functional, organism-based; outline: as §1
Candida albicans [5] = assay: Antifungal activity against Candida albicans ATCC 10231 after 48 hrs by broth macrodilution method; format: functional; details: ATCC 10231, 48 h
Outline: (§5)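 Yeasts grown 1 day on SDA at 37 °C, subcultured, suspended in saline and diluted in MOPS-buffered RPMI 1640 (pH 7.0) to 1-2 × 10^3 CFU/mL. Broth macrodilution per CLSI M27-A2, twofold dilutions 200-0.8 µg/mL (DMSO ≤2% final), aerobic, 37 °C, 48 h. MIC = 80% turbidity reduction vs drug-free control; MFC from SDA subculture at 37 °C. Three independent experiments in duplicate.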

Aspergillus fumigatus [6] = assay: Antifungal activity against Aspergillus fumigatus ATCC 46645 assessed as red fluorescence stained with PI by flow cytometry; format: functional
Outline: (§6)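 Conidia from 4–7-day SDA cultures suspended in water with 0.01% Tween 80 at (2.0 ± 0.2) × 10^6 CFU/mL. Exposed to twofold dilutions 256 to one µg/mL at 35 °C, water bath with agitation, 3, 4 and 24 h. FUN-1 0.5 µM (20 min, 35 °C, FL2) or PI 1 µg/mL (1 h, 35 °C, FL3); ≥7500 events; positive-cell marker set at ≤5% of drug-free controls.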

Aspergillus fumigatus [7] = assay: Antifungal activity against Aspergillus fumigatus ATCC 46645 assessed as red fluorescence stained with FUN1 by flow cytometry; format: functional, organism-based; outline: as §6
Epidermophyton floccosum = assay: Antifungal activity against Epidermophyton floccosum FF9 after 5 days by broth macrodilution method; format: functional; details: 120 h; outline: as §2
Candida albicans [8] = assay: Antifungal activity against Candida albicans D5 after 48 hrs by broth macrodilution method; format: functional; outline: as §5
Aspergillus flavus = assay: Antifungal activity against Aspergillus flavus F44 after 3 days by broth macrodilution method; format: functional; details: 72 h; outline: as §3
[9] = test system: Trichophyton mentagrophytes; assay: Antifungal activity against Trichophyton mentagrophytes FF7 after 5 days by broth macrodilution method; format: functional; details: 120 h; outline: as §2
Nakaseomyces glabratus = assay: Antifungal activity against Candida glabrata D10R after 48 hrs by broth macrodilution method; format: functional
Outline: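 Broth macrodilution per CLSI M27-A2 (minor modifications). Inoculum 1-2 × 10^3 CFU/mL in RPMI 1640 with L-glutamine, MOPS-buffered 0.165 M, pH 7.0. Twofold dilutions 200-0.8 µg/mL from DMSO stock (final DMSO ≤2%). Aerobic, 37 °C, 48 h. MIC = lowest concentration giving 80% turbidity reduction versus drug-free control. Three independent experiments in duplicate.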

Pichia kudriavzevii = assay: Antifungal activity against Candida krusei ATCC 6258 after 48 hrs by broth macrodilution method; format: functional; details: ATCC 6258, 48 h; outline: as §5
Nannizzia gypsea = assay: Antifungal activity against Microsporum gypseum FF3 after 5 days by broth macrodilution method; format: functional; details: 120 h; outline: as §2
Candida albicans [10] = assay: Antifungal activity against Candida albicans ATCC 10231 assessed as red fluorescence stained with PI by flow cytometry; format: functional; outline: as §4
Trichophyton rubrum = assay: Antifungal activity against Trichophyton rubrum FF5 after 5 days by broth macrodilution method; format: functional; details: 120 h; outline: as §2
Candida albicans [11] = assay: Inhibition of germ tube formation in Candida albicans D5 after 3 hrs by hemocytometer; format: functional, organism-based; outline: as §1
Aspergillus niger = assay: Antifungal activity against Aspergillus niger ATCC 16404 after 3 days by broth macrodilution method; format: functional; details: ATCC 16404, 72 h; outline: as §3
Candida tropicalis = assay: Antifungal activity against Candida tropicalis ATCC 13803 after 48 hrs by broth macrodilution method; format: functional; details: ATCC 13803, 48 h; outline: as §5

In the case of `c1cncc(Nc2csc3ccccc23)c1`, the Activity (Candida albicans [1]) is reported as “Active”, the MFC (Microsporum canis) is reported as greater than 12.5 µg/mL and the MIC (Microsporum canis) is reported as 12.5 µg/mL (≈ 55.2 µM). For the same molecule, the MFC (Aspergillus fumigatus [2]) was greater than 50 µg/mL, the MIC (Aspergillus fumigatus [2]) was 25 µg/mL (≈ 110 µM) and the Activity (Candida albicans [3]) was 60%. The Activity (Candida albicans [4]) was “Active”, the MFC (Candida albicans [5]) was 100 µg/mL (≈ 442 µM) and the MIC (Candida albicans [5]) was 50 µg/mL (≈ 221 µM). For the same molecule, the Activity (Aspergillus fumigatus [6]) was 40%, the Activity (Aspergillus fumigatus [7]) was “Active” and the MFC (Epidermophyton floccosum) was greater than 12.5 µg/mL. The MIC (Epidermophyton floccosum) was 12.5 µg/mL (≈ 55.2 µM), the MFC (Candida albicans [8]) was greater than 50 µg/mL and the MIC (Candida albicans [8]) was 50 µg/mL (≈ 221 µM). It also gave an MFC (Aspergillus flavus) of 100 µg/mL (≈ 442 µM), an MIC (Aspergillus flavus) of 50 µg/mL (≈ 221 µM) and an MFC [9] greater than 12.5 µg/mL. For the same molecule, the MIC [9] was 12.5 µg/mL (≈ 55.2 µM), the MFC (Nakaseomyces glabratus) was greater than 50 µg/mL and the MIC (Nakaseomyces glabratus) was 50 µg/mL (≈ 221 µM). For the same molecule, the MFC (Pichia kudriavzevii) was greater than 100 µg/mL, the MIC (Pichia kudriavzevii) was 100 µg/mL (≈ 442 µM) and the MFC (Nannizzia gypsea) was greater than 12.5 µg/mL. For the same molecule, the MIC (Nannizzia gypsea) was 12.5 µg/mL (≈ 55.2 µM), the Activity (Candida albicans [10]) was 40% and the MFC (Trichophyton rubrum) was 12.5 µg/mL (≈ 55.2 µM). The MIC (Trichophyton rubrum) was 3.13 µg/mL (≈ 13.8 µM), the Activity (Candida albicans [11]) was “Active” and the MFC (Aspergillus niger) was greater than 100 µg/mL. The MIC (Aspergillus niger) was 50 µg/mL (≈ 221 µM), the MFC (Candida tropicalis) was greater than 100 µg/mL and the MIC (Candida tropicalis) was 100 µg/mL (≈ 442 µM).
`CCOC(=O)c1sc2ccccc2c1Nc1ccc(O)cc1` was tested, and the MFC (Microsporum canis) was 1.56 µg/mL (≈ 4.98 µM), the MIC (Microsporum canis) was 1.56 µg/mL (≈ 4.98 µM) and the MFC (Aspergillus fumigatus [2]) was greater than 200 µg/mL. It also gave an MIC (Aspergillus fumigatus [2]) greater than 200 µg/mL, an MFC (Candida albicans [5]) greater than 200 µg/mL and an MIC (Candida albicans [5]) greater than 200 µg/mL. The MFC (Epidermophyton floccosum) was 12.5 µg/mL (≈ 39.9 µM), the MIC (Epidermophyton floccosum) was 3.13 µg/mL (≈ 9.99 µM) and the MFC (Candida albicans [8]) was greater than 200 µg/mL. The MIC (Candida albicans [8]) was greater than 200 µg/mL, the MFC (Aspergillus flavus) was greater than 200 µg/mL and the MIC (Aspergillus flavus) was greater than 200 µg/mL. The MFC [9] was 6.25 µg/mL (≈ 19.9 µM), the MIC [9] was 6.25 µg/mL (≈ 19.9 µM) and the MFC (Nakaseomyces glabratus) was greater than 200 µg/mL. It also gave an MIC (Nakaseomyces glabratus) greater than 200 µg/mL, an MFC (Pichia kudriavzevii) greater than 200 µg/mL and an MIC (Pichia kudriavzevii) greater than 200 µg/mL. It also gave an MFC (Nannizzia gypsea) of 12.5 µg/mL (≈ 39.9 µM), an MIC (Nannizzia gypsea) of 6.25 µg/mL (≈ 19.9 µM) and an MFC (Trichophyton rubrum) of 6.25 µg/mL (≈ 19.9 µM). For the same molecule, the MIC (Trichophyton rubrum) was 6.25 µg/mL (≈ 19.9 µM), the MFC (Aspergillus niger) was greater than 200 µg/mL and the MIC (Aspergillus niger) was greater than 200 µg/mL. For the same molecule, the MFC (Candida tropicalis) was greater than 200 µg/mL and the MIC (Candida tropicalis) was greater than 200 µg/mL.
`CCOC(=O)c1sc2ccccc2c1Nc1ccc(F)cc1` showed an MFC (Microsporum canis) greater than 200 µg/mL, an MIC (Microsporum canis) greater than 200 µg/mL and an MFC (Aspergillus fumigatus [2]) greater than 200 µg/mL. It also gave an MIC (Aspergillus fumigatus [2]) greater than 200 µg/mL, an MFC (Candida albicans [5]) greater than 200 µg/mL and an MIC (Candida albicans [5]) greater than 200 µg/mL. The MFC (Epidermophyton floccosum) was greater than 200 µg/mL, the MIC (Epidermophyton floccosum) was greater than 200 µg/mL and the MFC (Candida albicans [8]) was greater than 200 µg/mL. For the same molecule, the MIC (Candida albicans [8]) was greater than 200 µg/mL, the MFC (Aspergillus flavus) was greater than 200 µg/mL and the MIC (Aspergillus flavus) was greater than 200 µg/mL. The MFC [9] was greater than 200 µg/mL, the MIC [9] was greater than 200 µg/mL and the MFC (Nakaseomyces glabratus) was greater than 200 µg/mL. The MIC (Nakaseomyces glabratus) was greater than 200 µg/mL, the MFC (Pichia kudriavzevii) was greater than 200 µg/mL and the MIC (Pichia kudriavzevii) was greater than 200 µg/mL. It also gave an MFC (Nannizzia gypsea) greater than 200 µg/mL, an MIC (Nannizzia gypsea) greater than 200 µg/mL and an MFC (Trichophyton rubrum) greater than 200 µg/mL. The MIC (Trichophyton rubrum) was greater than 200 µg/mL, the MFC (Aspergillus niger) was greater than 200 µg/mL and the MIC (Aspergillus niger) was greater than 200 µg/mL. The MFC (Candida tropicalis) was greater than 200 µg/mL and the MIC (Candida tropicalis) was greater than 200 µg/mL.
For `CCOC(=O)c1sc2ccccc2c1Nc1cccnc1`, the MFC (Microsporum canis) was greater than 50 µg/mL, the MIC (Microsporum canis) was 3.13 µg/mL (≈ 10.5 µM) and the MFC (Aspergillus fumigatus [2]) was greater than 200 µg/mL. For the same molecule, the MIC (Aspergillus fumigatus [2]) was greater than 200 µg/mL, the MFC (Candida albicans [5]) was greater than 200 µg/mL and the MIC (Candida albicans [5]) was greater than 200 µg/mL. It also gave an MFC (Epidermophyton floccosum) greater than 50 µg/mL, an MIC (Epidermophyton floccosum) of 6.25 µg/mL (≈ 20.9 µM) and an MFC (Candida albicans [8]) greater than 200 µg/mL. It also gave an MIC (Candida albicans [8]) greater than 200 µg/mL, an MFC (Aspergillus flavus) greater than 200 µg/mL and an MIC (Aspergillus flavus) greater than 200 µg/mL. For the same molecule, the MFC [9] was greater than 50 µg/mL, the MIC [9] was 3.13 µg/mL (≈ 10.5 µM) and the MFC (Nakaseomyces glabratus) was greater than 200 µg/mL. The MIC (Nakaseomyces glabratus) was greater than 200 µg/mL, the MFC (Pichia kudriavzevii) was greater than 200 µg/mL and the MIC (Pichia kudriavzevii) was greater than 200 µg/mL. For the same molecule, the MFC (Nannizzia gypsea) was greater than 50 µg/mL, the MIC (Nannizzia gypsea) was 6.25 µg/mL (≈ 20.9 µM) and the MFC (Trichophyton rubrum) was greater than 50 µg/mL. It also gave an MIC (Trichophyton rubrum) of 3.13 µg/mL (≈ 10.5 µM), an MFC (Aspergillus niger) greater than 200 µg/mL and an MIC (Aspergillus niger) greater than 200 µg/mL. It also gave an MFC (Candida tropicalis) greater than 200 µg/mL and an MIC (Candida tropicalis) greater than 200 µg/mL.
